ChEMBL document CHEMBL1123749, “O-carbamoylsalicylates: agents for modification of hemoglobins” (J Med Chem, 1987)

Tests used:
Type in all cases: functional
[1] = Effect of compound on modification of oxy form of hemoglobin expressed as percent modification at 5 mM concentration
Procedure, shortened: (§1)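 Hemoglobin A (1.0 mM) incubated with carbamate reagent in 0.1 M Tris-HCl, pH 7.3, at 37 °C for 2 h. Extent of modification and oxygen affinity (p50, mmHg) then measured by a previously described method. Oxygen binding was read with and without inositol hexaphosphate. At 10 mM, reagent concentration is uncertain for some compounds because of incomplete solubility.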

[2] = Effect of compound on modification of deoxy form of hemoglobin expressed as percent modification at 5 mM concentration; procedure, shortened: as §1
[3] = Effect of compound on oxygen affinity, expressed as P50 (mmHg) at 10 mM concentration in the absence of Inositol hexa phosphate (IHP); procedure, shortened: as §1
[4] = Effect of compound on oxygen affinity, expressed as P50 (mmHg) at 10 mM concentration in the presence of 2 mM Inositol hexa phosphate (IHP); procedure, shortened: as §1
[5] = Effect of compound on oxygen affinity, expressed as P50 (mmHg) at 5 mM concentration in the presence of Inositol hexa phosphate (IHP); procedure, shortened: as §1
[6] = Effect of compound on modification of oxy form of hemoglobin expressed as percent modification at 10 mM concentration; procedure, shortened: as §1
[7] = Effect of compound on oxygen affinity, expressed as P50 (mmHg) at 5 mM concentration in the absence of Inositol hexa phosphate (IHP); procedure, shortened: as §1
[8] = Effect of compound on oxygen affinity, was expressed as P50 (mmHg) at 10 mM concentration in the presence of 2 mM Inositol hexa phosphate (IHP); procedure, shortened: as §1
[9] = Effect of compound on oxygen affinity, was expressed as P50 (mmHg) at 10 mM concentration in the absence of Inositol hexa phosphate (IHP); procedure, shortened: as §1
[10] = Effect of compound on oxygen affinity, was expressed as P50 (mmHg) at 5 mM concentration in the absence of Inositol hexa phosphate (IHP)
Procedure, shortened: (§2)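 Human hemoglobin A (1.0 mM) treated with reagent in 0.1 M Tris-HCl buffer, pH 7.3, at 37 °C for 2 h. Extent of modification and oxygen affinity (p50, mm) then determined by a previously described method; p50 read with and without inositol hexaphosphate. Reagent concentration uncertain for some compounds owing to incomplete solubility.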

[11] = Effect of compound on modification of oxy form of hemoglobin was expressed as percent modification at 5 mM concentration; procedure, shortened: as §2
[12] = Effect of compound on modification of deoxy form of hemoglobin was expressed as percent modification at 5 mM concentration; procedure, shortened: as §2
[13] = Effect of compound on oxygen affinity, was expressed as P50 (mmHg) at 5 mM concentration in the presence of Inositol hexa phosphate (IHP); procedure, shortened: as §2
[14] = Effect of compound on modification of oxy form of hemoglobin was expressed as percent modification at 10 mM concentration; procedure, shortened: as §2
[15] = Effect of compound on modification of oxy form of hemoglobin was expressed as percent modification at 10 mM concentration, concentration is uncertain due to incomplete solubility; procedure, shortened: as §1

Structure (SMILES): NC(=O)Oc1ccccc1
- Modification of hemoglobin [1]: 44%
- Modification of hemoglobin [2]: 40%
- P50 [3]: 5 mmHg
- P50 [4]: 30 mmHg
- P50 [5]: 39 mmHg
- Modification of hemoglobin [6]: 67%
- P50 [7]: 6 mmHg

Structure (SMILES): COC(=O)c1ccccc1OC(N)=O
- P50 [8]: 25 mmHg
- P50 [9]: 6 mmHg
- P50 [10]: 6 mmHg
- Modification of hemoglobin [11]: 54%
- Modification of hemoglobin [12]: 52%
- P50 [13]: 35 mmHg
- Modification of hemoglobin [14]: 83%

Structure (SMILES): CN(C)C(=O)Oc1ccccc1C(=O)OCc1ccccc1
- P50 [8]: 44 mmHg
- P50 [9]: 6 mmHg
- P50 [10]: 6 mmHg
- Modification of hemoglobin [11]: 0%
- Modification of hemoglobin [12]: 0%
- P50 [13]: 42 mmHg
- Modification of hemoglobin [14]: 0%

Structure (SMILES): NC(=O)Oc1ccccc1C(=O)OCc1ccccc1
- P50 [10]: 6 mmHg
- Modification of hemoglobin [11]: 45%
- Modification of hemoglobin [12]: 46%
- P50 [13]: 37.5 mmHg

Structure (SMILES): CN(C)C(=O)Oc1c(Br)cc(Br)cc1C(=O)OCc1ccccc1
- P50 [8]: 41 mmHg
- P50 [9]: 7 mmHg
- P50 [10]: 6 mmHg
- Modification of hemoglobin [11]: 0%
- Modification of hemoglobin [12]: 0%
- P50 [13]: 41 mmHg
- Modification of hemoglobin [14]: 0%

Structure (SMILES): NC(=O)Oc1ccccc1C(=O)O
- P50 [8]: 22 mmHg
- P50 [9]: 6 mmHg
- P50 [10]: 6 mmHg
- Modification of hemoglobin [11]: 62%
- Modification of hemoglobin [12]: 58%
- P50 [13]: 33 mmHg
- Modification of hemoglobin [14]: 94%

Structure (SMILES): CN(C)C(=O)Oc1ccccc1C(=O)O
- P50 [8]: 42 mmHg
- P50 [9]: 6 mmHg
- Modification of hemoglobin [15]: 0%

Structure (SMILES): COC(=O)c1ccc(OC(N)=O)cc1
- P50 [8]: 23 mmHg
- P50 [9]: 6.5 mmHg
- P50 [10]: 6 mmHg
- Modification of hemoglobin [11]: 61%
- Modification of hemoglobin [12]: 58%
- P50 [13]: 33 mmHg
- Modification of hemoglobin [14]: 89%
